Runt-SMMHC FRET = inhibitors of human RUNX1 Runt domain binding to CBFb-SMMHC. Cerulean-Runt/Venus-CBFb-SMMHC FRET ratio 530/480, 1 h. inhibition, % at 20 µM. 220,000 tested, 0.74% active;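 active means mean inhibition across duplicate retests at 20 µM reaching about 50%, limit read from the data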;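 further: 0% = DMSO wells and 100% = wells with excess untagged CBFb-SMMHC; inhibitors lower the FRET ratio by blocking Runt binding to CBFb-SMMHC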
zVAD death inh = L929 zVAD cell death inhibition; L929 zVAD necroptosis rescue, ATP luminescence, 24 h; with zVAD 60 µM; viability rescue, % at 10 µM; 220,000 tested, 0.38% active;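 active means activation, scaled between plate controls, above about 75%, limit read from the data; inactive means activation under that limit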;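 further: 0% = zVAD with DMSO and 100% = DMSO alone without zVAD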
Runt-CBFb FRET = blocks binding of human RUNX1 Runt domain to CBFb. 220,000 tested, 0.46% active. Cerulean-Runt/Venus-CBFb FRET ratio 530/480, 1 h. inhibition, % at 20 µM. AID 1496;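 active means inhibition over about 50% at 20 µM in the single-dose screen, limit read from the data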;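 further: 0% = DMSO wells and 100% = excess unlabeled CBFb competitor control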
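Buffer or medium: Tris pH 7.5 buffer with BSA. Assay system: Cerulean-labeled Runt domain protein. Amount: each fluorescent fusion protein 100 nM. Read-out basis: loss of energy transfer signal. Incubation: 1 h compound exposure, room temperature. Probe or stimulus: Venus-CBFb binding partner, 100 nM. Detection: FRET, excitation 422 nm, emission at 530 and 480 nm.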
RanGTP-Imp inh = disruptors of Ran-importin-beta complex formation – biochemical, FRET, CFP-Ran, YFP-importin-beta, homogeneous, primary screen. cell-free CFP-Ran/YFP-importin-beta FRET ratio. inhibition, % (test concentration not listed). 300,000 tested, 1.1% active;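 active means more than half of the replicate wells show a fall in the fluorescence ratio signal beyond about 16%, limit read from the data, passing the limit was not always enough; inconclusive means exactly half of the replicate wells pass the set limit; inactive means fewer than half of replicates pass the limit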;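 further: 0% = DMSO wells and 100% = Ran loaded with GDP instead of GTP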
Hck-Nef inh = blocks Nef-activated human Hck kinase | 220,000 tested, 0.68% active | Recombinant Hck-YEEI plus Nef, Z-Lyte FRET kinase assay | AID 463187 | inhibition, % at 20 µM;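 active means Hck-Nef kinase inhibition above about 50%, limit read from the data; inactive means inhibition below that limit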;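 further: 0% = DMSO with Hck plus Nef and 100% = Hck alone without Nef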
Target sequence (P08631 whole entry, looked up): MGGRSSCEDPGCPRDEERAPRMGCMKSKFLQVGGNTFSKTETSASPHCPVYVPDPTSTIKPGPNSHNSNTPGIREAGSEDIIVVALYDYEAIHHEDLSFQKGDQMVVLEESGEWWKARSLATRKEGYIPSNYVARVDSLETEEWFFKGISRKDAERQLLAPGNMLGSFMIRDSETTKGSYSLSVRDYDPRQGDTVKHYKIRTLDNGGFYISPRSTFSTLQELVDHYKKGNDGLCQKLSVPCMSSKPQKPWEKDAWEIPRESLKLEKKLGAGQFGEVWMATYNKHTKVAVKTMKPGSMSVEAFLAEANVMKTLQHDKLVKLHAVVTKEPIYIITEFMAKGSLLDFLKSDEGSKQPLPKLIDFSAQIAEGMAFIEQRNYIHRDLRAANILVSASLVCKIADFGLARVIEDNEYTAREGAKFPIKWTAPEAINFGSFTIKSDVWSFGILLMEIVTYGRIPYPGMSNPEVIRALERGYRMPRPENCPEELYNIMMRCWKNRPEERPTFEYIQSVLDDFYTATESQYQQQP
TNF death inh = blocks TNF-alpha induced death of Jurkat FADD-/- cells | 220,000 tested, 0.068% active | activation (protection from cell death), % at 10 µM | AID 463075 | Jurkat FADD-/- TNF necroptosis rescue, ATP luminescence, 24 h; 0 = TNF only, 100 = no-TNF cells;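 active means activation, meaning protection from cell death, of at least 50% relative to plate controls; inactive means activation below 50%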;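 further: necroptosis triggered by 40 ng/mL TNF-alpha added together with compound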
* marks the source's active call; other numbers are inactive results; ? = inconclusive; nt = not tested or not shown. Hits are enriched below; roughly 2.1% of the tested compounds scored in any of these assays.

SMILES	Runt-SMMHC FRET	zVAD death inh	Runt-CBFb FRET	RanGTP-Imp inh	Hck-Nef inh	TNF death inh
Cc1ccc(C(=O)COC(=O)c2ccc(-c3cnc4ccccc4n3)cc2)cc1C	5	49	2	-1	1	-1
O=C(CN1CCN(S(=O)(=O)c2ccc(Br)cc2)CC1)c1ccc(O)c(O)c1	nt	nt	nt	-2	nt	nt
Cc1ccc(C#CC[N+]2(CC#Cc3ccc(C)cc3)CCCCC2)cc1	1	0	0	-1	1	-2
N#C/C(=C/c1ccc(N2CCCCCC2)o1)c1ccc(F)cc1	nt	1	nt	27*	-2	-1
COc1cc(OC)c(OC)cc1/C=N/Nc1ncnc2c1[nH]c1ccccc12	75*	64	20	?	53*	5
COCCn1c(=N)c(C(=O)NCc2ccco2)cc2c(=O)n3ccccc3nc21	41	-2	11	nt	23	-1
CC(OC(=O)/C(C#N)=C/c1ccc(N(C)C)cc1)C(=O)N(C)Cc1ccccc1 (stereo unspecified)	nt	nt	nt	81*	nt	nt
N#Cc1ccc(OCC(=O)N/N=C/C2CC=CCC2)cc1 (stereo unspecified)	2	2	-1	-7	1	0
COc1cccc(C(=O)Nc2ccc(S(=O)(=O)Nc3onc(C)c3C)cc2)c1	-4	0	-3	3	1	-3
CCOC(=O)/C=C1\SCC(=O)N1CC(=O)Nc1ccc(OC)c(OC)c1	7	-1	-2	8	6	0
COc1ccccc1-n1cnnc1SCC(=O)Nc1cc(C(C)(C)C)nn1-c1ccccc1	1	105*	-4	3	0	7
Cc1c(C(=O)N/N=C/c2ccc(O)c(Br)c2)sc(N)c1C#N	-2	76*	-4	nt	10	8
CC1=Nc2ccc(C)c3nc(C)cc(c23)N1c1ccc(C)cc1	nt	0	nt	65*	2	-7
Cc1ccc(C2C3CN(C(C)C)CC=C3C(C#N)=C(N)C2(C#N)C#N)cc1 (stereo unspecified)	63*	nt	81*	63*	nt	nt
Cc1ccc(-c2nn(-c3ccc(F)cc3)cc2C(=O)NCC2CCCO2)cc1 (stereo unspecified)	nt	nt	nt	1	nt	nt
O=c1cc2oc3cc(O)c(O)cc3c(-c3ccccc3O)c-2cc1O	-409	1	-79	nt	27	-12
CC(NS(=O)(=O)c1ccc(Cl)cc1)C(=O)NCCC1=CCCCC1 (stereo unspecified)	0	0	-1	?	8	1
Cc1cc(N2C(=O)C(O)=C(C(=O)c3cc4ccccc4o3)C2c2cccs2)no1 (stereo unspecified)	nt	nt	nt	42*	nt	nt
CCOC(=O)CNc1ncnc2nc[nH]c12	0	2	-1	-4	-1	0
COC(=O)CSc1nc2sc3c(c2c(=O)n1C1CCCCC1)CCN(C)C3	32	0	13	26*	-1	-1
O=c1[nH]c(-c2ccccn2)nc2sc(-c3ccccc3)cc12	17	64	13	12	29	-6
Cc1ccc(-n2c(N)c(-c3nc4ccccc4n3C)sc2=S)cc1	0	1	40	28*	-1	-1
O=C(COC(=O)c1cc(=O)[nH]c2ccccc12)Nc1nc(-c2ccccc2)cs1	-7	1	0	-3	3	-1
C=CCNC(=O)c1cc2c(=O)n3cc(C)ccc3nc2nc1NCC1CCCO1 (stereo unspecified)	60*	-1	19	179*	179*	1
CCC(=O)Nc1sc2c(c1C(N)=O)CCN(Cc1ccccc1)C2	nt	nt	nt	134*	nt	nt
SMILES	Runt-SMMHC FRET	zVAD death inh	Runt-CBFb FRET	RanGTP-Imp inh	Hck-Nef inh	TNF death inh
CCOc1ccc(S(=O)(=O)NCCCN2CCCC2=O)cc1	-3	1	0	-1	-23	-2
COc1ccc(OC)c(C(=O)CSc2nccc(-c3ccc(Br)cc3)n2)c1	2	0	-3	8	0	-2
COc1cccc(N2CC(=O)N(NC(=O)c3sc4nc(C)cc(C)c4c3N)CC2=O)c1	2	1	4	16*	-3	4
COc1ccc(NC(=O)Cn2cc(C#N)c3ccccc32)cc1	-1	2	0	3	23	3
Cc1cccc2cc3c(NC(=O)C(C)(C)C)nn(CC(C)C)c3nc12	nt	nt	nt	80*	nt	nt
COc1ccc(-c2nnn(CC(=O)N(Cc3ccccc3Cl)C(C(=O)NCC3CCCO3)c3ccco3)n2)cc1OC (stereo unspecified)	-4	0	-8	3	1	-8
O=C(CN1CCc2ccccc2C1)c1cccs1	0	0	1	25*	1	-4
O=C(NC(=S)Nc1ccc(-c2ccc(CO)o2)cc1)c1cccs1	9	5	14	nt	31	3
COc1cc(C2C(C#N)=C(N)N(Nc3ccccc3)C3=C2C(=O)CC(C)(C)C3)ccc1OCc1ccccc1 (stereo unspecified)	32	1	18	5	5	-19
O=C1Nc2ccccc2C1=Nc1ccc(S(=O)(=O)Nc2nccs2)cc1	1	0	0	-1	67*	-1
CC(C)CC(C(=O)O)N1C(=O)C2C3CC(C2C1=O)C1C(c2ccccc2)c2sc(=O)[nH]c2SC31 (stereo unspecified)	29	1	13	100*	4	1
CCN(CC)CCCNC(=S)N(Cc1ccco1)Cc1cc2cc3c(cc2[nH]c1=O)OCCO3	-12	1	5	4	0	1
CN=C(Cc1ccccc1)C1=C(O)CC(C)(C)CC1=O	-4	53	0	0	10	87*
CCCOc1c(Br)cc(C2C3=C(CCCC3=O)N(CC)C3=C2C(=O)CCC3)cc1OC	90*	-2	94*	96*	47	-1
COc1cc(/C=C(/C#N)c2nc3ccccc3[nH]2)ccc1OC(=O)c1ccco1	10	1	5	28*	4	-8
Cc1cccn2c(=O)c(/C=C(\C#N)C(=O)NC3CCS(=O)(=O)C3)c(Oc3ccccc3Cl)nc12 (stereo unspecified)	nt	nt	nt	160*	nt	nt
C/C(=N\NC(=O)CC1N=C(Cc2ccccc2)NNC1=O)c1ccc(Br)cc1 (stereo unspecified)	1	1	2	1	6	-3
COc1ccc(OCCC(=O)NCCN2CCOCC2)cc1	6	0	0	-3	-12	0
Cc1ccc2nc3c(cc(C(=O)NC4CCS(=O)(=O)C4)n3Cc3ccccc3)c(=O)n2c1 (stereo unspecified)	nt	nt	nt	5	nt	nt
O=c1cc(-c2ccc(O)cc2)oc2cc(O)c(C3OC(CO)C(O)C(O)C3O)c(O)c12 (stereo unspecified)	87*	0	38	7	-9	-2
Cc1nc(C(=O)N2CCc3c([nH]c4ccccc34)C2c2cc(F)ccc2F)cs1 (stereo unspecified)	-6	2	-1	1	-1	2
Cc1nnc(SCc2nnc(-c3cccs3)o2)s1	-2	2	1	175*	-2	-1

Screening results: PubChem, several laboratories
